From PubChem
Scp-1 inhibitor = blocks human Scp-1 phosphatase activity. Q9GZU7. inhibition, % at 20 µM. actives 0.88% (n = 340,000). Recombinant Scp1, phosphopeptide, malachite green phosphate absorbance;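 active means inhibition above about 50% at 20 µM, limit read from the data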;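 further: plate controls were DMSO wells with enzyme for no effect and wells lacking enzyme for full effect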
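System: SCP-1 catalytic domain; Reagent: Phospho 17-mer peptide substrate; Doses: one concentration, 20 µM, with 1.0% DMSO; Incubation: 45 min room-temperature reaction, 5 min colour, 30 min stabiliser; Signal: Phosphate-binding colour reagent, absorbance read at 630 nm.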
NadD inh = blocks S. aureus nicotinate mononucleotide adenylyltransferase; inhibition, % at 20 µM; AID 602399; actives 0.78% (n = 360,000); purified NadD enzyme, colorimetric absorbance read-out; in the data active means inhibition above about 26%
DNMT1 inh = DNMT1 (human) enzyme inhibition | P26358 | DNMT1 molecular beacon, Hinp1I cleavage, fluorescence | inhibition (reported as % activation of signal), % at 10 µM | actives 0.83% (n = 360,000) | AID 588458; in the data active means inhibition above about 50%
LMPTP block = blocks human LMPTP phosphatase; actives 0.22% (n = 360,000); recombinant LMPTP-A, OMFP fluorogenic substrate, fluorescence intensity; AID 651560; inhibition, % at 20 µM;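 active means compounds that cut the enzyme signal by at least half of the control window in the single-dose screen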;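 further: plate controls were DMSO wells with enzyme plus substrate for no effect and substrate without enzyme for full effect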
Target sequence (P24666 whole entry, looked up): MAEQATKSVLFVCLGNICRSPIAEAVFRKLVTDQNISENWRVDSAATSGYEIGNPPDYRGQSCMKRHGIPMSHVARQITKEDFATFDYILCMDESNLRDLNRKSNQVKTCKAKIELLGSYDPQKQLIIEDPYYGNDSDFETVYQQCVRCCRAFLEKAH
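Assay system: LMPTP-A phosphatase enzyme | Input: 0.625 nM enzyme | Also added: Fluorogenic phosphatase substrate OMFP at 400 µM final | Compound dosing: One test concentration per compound, 20 µM, with 3% DMSO overall | Schedule: 50 min enzyme reaction at room temperature, protected from light | Signal: Fluorescence intensity | Benchmarks: no-enzyme and uninhibited controls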
STEP block = STEP (human) phosphatase inhibition; recombinant STEP, OMFP fluorogenic substrate, fluorescence; inhibition, % at 20 µM; actives 0.25% (n = 360,000);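 active means inhibition at 20 µM, scaled per plate between control wells, above about 37%, limit read from the data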;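 further: 0% = DMSO with enzyme and substrate and 100% = substrate only without enzyme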
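System: STEP (striatal-enriched tyrosine phosphatase) enzyme, cell-free; medium: Bis-Tris pH 6.0 buffer with DTT, detergent; dosing: 20 µM, 1% DMSO; times: reaction 20 min, ambient temperature; detection: fluorescence, 480/540 nm; read-out basis: normalized % inhibition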
SUMO1 PPI mod = alters human SUMO1 binding to SIM partners. SUMO1 binding to a labelled peptide, TR-FRET, 1 h. inhibition, % at 20 µM. actives 0.33% (n = 360,000). AID 602429. P63165; in the data active means inhibition above about 37%
Target sequence (P63165 whole entry, looked up): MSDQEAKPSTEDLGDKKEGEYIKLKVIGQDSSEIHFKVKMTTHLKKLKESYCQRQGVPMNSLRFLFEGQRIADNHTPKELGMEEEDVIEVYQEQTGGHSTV
* marks the source's active call; other numbers are inactive results; nt = not tested or not shown. A selection: hits, their analogues and other compounds. The true share with any hit is near 2.3%.

SMILES	Scp-1 inhibitor	NadD inh	DNMT1 inh	LMPTP block	STEP block	SUMO1 PPI mod
CCOc1ccccc1NC(=O)c1cccc(NC(=O)C2CCCC2)c1	0	-4	-1	0	-2	2
COc1ccc(CCn2c(C3CCCCC3)nc3c(c(=O)c4ccccc4n3C)c2=O)cc1	1	14	7	104*	98*	34
COc1ccc(/C=N/Nc2cc(C)nc3ccc(OC)cc23)c(OC)c1	-7	7	51*	29	6	87*
CS(=O)(=O)c1ccc2c(c1)sc1nc(=O)c(/C=C3/C=CC(=O)C(O)=C3)c(N)n12	71*	3	11	30	12	-3
COc1ccccc1C(=O)N=Nc1c(O)[nH]c2ccc([N+](=O)[O-])cc12	39	32*	12	14	5	1
CCOC(=O)c1oc2c(CN3CCN(C)CC3)c(O)c(CC)cc2c(=O)c1-c1nc2ccccc2s1	6	-8	1	-2	-1	3
O=C(O)CN1C(=O)/C(=C\c2cn(-c3ccccc3)nc2-c2ccccc2)SC1=S	22	31*	-3	2	9	-6
O=C(COC(=O)Cc1c(Cl)cccc1Cl)Nc1ccc2[nH]c(=O)[nH]c2c1	1	-2	0	0	3	55*
CCCCN1CC(O)=C(c2nc(-c3ccc(Cl)cc3)cs2)C1=N	7	10	38	20	4	-1
O=C(NN=C1CCN(Cc2ccccc2)CC1)c1ccccc1O	-8	-1	2	-1	3	5
c1cncc(-c2nc3ccccc3s2)c1	-1	-1	2	0	0	48*
O=C(NC(=Nc1nc2ccccc2o1)NC(=O)c1ccccc1)c1ccccc1	26	2	29	1	1	0
COc1cccc(-c2ccc3c(c2)O[C@@H](CN(C)Cc2cncnc2)[C@@H](C)CN([C@H](C)CO)S3(=O)=O)c1	nt	-4	-9	-2	1	5
O=C1c2cccnc2C(=O)N1Cc1ccc(S(=O)(=O)N2CCN(c3ccc(Cl)cc3)CC2)cc1	-11	23	-1	2	2	60*
COc1ccc(OC)c(C2CC(=O)N3CN(c4cccc(Cl)c4C)CSC3=C2C#N)c1 (centres undefined)	13	32*	-27	2	1	4
CCNc1ccc(Br)cc(C(=O)/C=C/c2c(Cl)cccc2Cl)c1=O	16	56*	84*	43	6	20
CCCCCn1c(NC(=O)c2ccco2)c(S(=O)(=O)c2ccc(C)cc2)c2nc3ccccc3nc21	-4	14	-16	5	4	19
O=C(/C=C/c1ccccc1)c1cc(Br)ccc(=O)c1O	-6	15	61*	18	11	19
Cc1ccc2nc(N3C(=O)C(O)=C(C(=O)c4cc5ccccc5o4)C3c3cccs3)sc2c1 (centres undefined)	-23	25	78*	36	12	8
CCOc1cc2c(cc1OCC)C(c1ccccc1)N(c1ccccc1)C(=O)C2 (centres undefined)	-9	-5	-2	-1	-2	3
CCC(CO)Oc1cc(NC(=O)c2ccccc2F)c2ncn(C(C)C)c2c1 (centres undefined)	4	5	-30	-2	2	92*
Cc1cc(/C=N/NC(N)=S)c(O)c(/C=N/NC(N)=S)c1	12	5	53*	1	-1	-7
Cc1cc(C)n2nc(C(=O)OCC(=O)N(C)Cc3ccccc3)nc2n1	-6	0	0	-1	-3	3
Nc1ccccc1C#CC(=O)c1ccccc1	-1	-5	43	4	2	-12
C=CCOC(=O)Nc1nc(CCNC(=O)OC(C)(C)C)c(C(=O)O)s1	nt	nt	nt	-3	nt	1
O=c1cc2oc3cc(O)c(O)cc3c(-c3ccccc3O)c-2cc1O	31	46*	110*	67*	2	6
